Experiments:
[1] = molecular target: T1, Angiotensin II receptor (Rattus norvegicus) (UniProt P29089+P25095+P35351); assay: Percent inhibition of the Angiotensin-II (0.1ug/kg, iv) induced pressor response after 7 hours of administration (1 mg/kg po) in rats; format: functional, organism-based
Summary of the method: (§1)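 Conscious male Sprague-Dawley rats dosed orally with test compound; pressor response to AII challenge (0.1 µg/kg iv) measured at 3 and 7 h after dosing and expressed as percent inhibition. Duplicate experiments, with n = 3 for some compounds; variation in % inhibition under 30%.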

[2] = molecular target: T1, Angiotensin II receptor (Rattus norvegicus); assay: Percent inhibition of the Angiotensin-II (0.1ug/kg, iv) induced pressor response after 3 hours of administration (1 mg/kg po) in rats; format: functional, organism-based; summary of the method: as §1
[3] = molecular target: T1, Angiotensin II receptor (Rattus norvegicus); assay: (§2) Percent inhibition of the Angiotensin-II (0.1micro g/kg, iv) induced pressor response after 7 hours of administration (3 mg/kg po) in rats; format: functional, organism-based; summary of the method: as §1
[4] = molecular target: T1, Angiotensin II receptor (Rattus norvegicus); assay: Percent inhibition of the Angiotensin-II (0.1ug/kg, iv) induced pressor response after 3 hours of administration (3 mg/kg po) in rats; format: functional, organism-based; summary of the method: as §1
[5] = molecular target: T2, Type-1 angiotensin II receptor (Bos taurus, UniProt P25104); assay: Inhibition of specific binding of [125 I ] Angiotensin-II (0.2 nM) to bovine adrenal cortex; format: tissue-based
T2 sequence (P25104 whole entry): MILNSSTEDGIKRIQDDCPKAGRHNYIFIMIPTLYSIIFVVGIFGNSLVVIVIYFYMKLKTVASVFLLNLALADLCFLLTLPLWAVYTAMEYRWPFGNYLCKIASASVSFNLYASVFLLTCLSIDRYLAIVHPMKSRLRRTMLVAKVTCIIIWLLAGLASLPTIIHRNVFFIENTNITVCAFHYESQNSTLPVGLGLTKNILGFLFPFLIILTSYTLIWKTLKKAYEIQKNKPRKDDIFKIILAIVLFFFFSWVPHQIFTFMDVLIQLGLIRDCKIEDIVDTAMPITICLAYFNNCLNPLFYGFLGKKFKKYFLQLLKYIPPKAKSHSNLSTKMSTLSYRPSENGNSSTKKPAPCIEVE

Rattus norvegicus [6] = assay: as §2; format: functional; summary of the method: as §1
Rattus norvegicus [7] = assay: Percent inhibition of the Angiotensin-II (0.1micro g/kg, iv) induced pressor response after 7 hours of administration (10 mg/kg po) in rats; format: functional; summary of the method: as §1
Oryctolagus cuniculus = organism: Oryctolagus cuniculus; assay: Concentration required for inhibition of Angiotensin-II induced rabbit aorta strips contraction; format: functional
Summary of the method: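 Isolated rabbit aortic strips contracted with AII (10 nM); test compound inhibition measured from concentration-inhibition curves, n = 6-8; IC50 is the concentration halving the AII-induced contraction.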

Rattus norvegicus [8] = assay: Percent inhibition of the Angiotensin-II (0.1ug/kg, iv) induced pressor response after 3 hours of administration (10 mg/kg po) in rats; format: functional; summary of the method: as §1
Rattus norvegicus [9] = assay: Percent inhibition of the Angiotensin-II (0.1ug/kg, iv) induced pressor response after 7 hours of administration (3 mg/kg po) in rats; format: functional; summary of the method: as §1

| SMILES | inhibition [1] [%] | inhibition [2] [%] | IC50 [5] [nM] | also measured |
| --- | --- | --- | --- | --- |
| CCC(C)c1nc2cccc(C(=O)O)c2n1Cc1ccc(-c2ccccc2-c2nn[nH]n2)cc1 (centres undefined) | 0 | 6 | – | inhibition [3]: 18%; inhibition [4]: 15% |
| CCCc1nc2cccc(C(=O)O)c2n1Cc1ccc(-c2ccccc2-c2nn[nH]n2)cc1 | 69 | 83 | 170 | inhibition [3]: 91%; inhibition [4]: 90% |
| COC(=O)c1cccc2nc(OCC(F)(F)F)n(Cc3ccc(-c4ccccc4-c4nnn[nH]4)cc3)c12 | – | – | > 1000 | – |
| CCCOc1nc2cccc(C(=O)OCC)c2n1Cc1ccc(-c2ccccc2-c2nnn[nH]2)cc1 | – | – | 1000 | – |
| CCCSc1nc2cccc(C(=O)O)c2n1Cc1ccc(-c2ccccc2-c2nn[nH]n2)cc1 | 100 | 100 | – | inhibition [3]: 76%; inhibition [4]: 88% |
| CCSc1nc2cccc(C(=O)O)c2n1Cc1ccc(-c2ccccc2-c2nn[nH]n2)cc1 | 90 | 87 | – | inhibition [3]: 97%; inhibition [4]: 99% |
| CCCCc1nc2cccc(C(=O)O)c2n1Cc1ccc(-c2ccccc2-c2nn[nH]n2)cc1 | 53 | 49 | – | Inhibition (Rattus norvegicus [6]): 76%; inhibition [4]: 80% |
| CCC(C)c1nc2cccc(C(=O)O)c2n1Cc1ccc(-c2ccccc2-c2nnn[nH]2)cc1 (centres undefined) | – | – | 3900 | – |
| CCCCCc1nc2cccc(C(=O)O)c2n1Cc1ccc(-c2ccccc2-c2nnn[nH]2)cc1 | – | – | 560 | – |
| CCCCc1nc(Cl)c(CO)n1Cc1ccc(-c2ccccc2-c2nn[nH]n2)cc1 [LOSARTAN POTASSIUM] | – | – | 150 | – |
| C=CCOc1nc2cccc(C(=O)OC)c2n1Cc1ccc(-c2ccccc2-c2nn[nH]n2)cc1 | 12 | 14 | – | – |
| CCOc1nc2cccc(C(=O)OC)c2n1Cc1ccc(-c2ccccc2-c2nn[nH]n2)cc1 | 90 | 100 | – | inhibition [3]: 100%; inhibition [4]: 100% |
| Cc1nc2cccc(C(=O)O)c2n1Cc1ccc(-c2ccccc2-c2nnn[nH]2)cc1 | – | – | 190 | – |
| C=CCOc1nc2cccc(C(=O)OC)c2n1Cc1ccc(-c2ccccc2-c2nnn[nH]2)cc1 | – | – | 850 | – |
| CCCNc1nc2cccc(C(=O)O)c2n1Cc1ccc(-c2ccccc2-c2nnn[nH]2)cc1 | – | – | 39 | – |
| COC(=O)c1cccc2nc(OC)n(Cc3ccc(-c4ccccc4-c4nn[nH]n4)cc3)c12 | 89 | 94 | – | – |
| O=C(O)c1cccc2nc(C3CC3)n(Cc3ccc(-c4ccccc4-c4nn[nH]n4)cc3)c12 | 88 | 80 | 84 | inhibition [3]: 96%; inhibition [4]: 92% |
| CCCOc1nc2cccc(C(=O)O)c2n1Cc1ccc(-c2ccccc2-c2nn[nH]n2)cc1 | 83 | 87 | – | inhibition [3]: 100%; inhibition [4]: 100% |
| CC(C)c1nc2cccc(C(=O)O)c2n1Cc1ccc(-c2ccccc2-c2nn[nH]n2)cc1 | – | – | – | inhibition [3]: 38%; inhibition [4]: 61% |
| CNc1nc2cccc(C(=O)O)c2n1Cc1ccc(-c2ccccc2-c2nnn[nH]2)cc1 | – | – | 170 | – |

| SMILES | inhibition [1] [%] | inhibition [2] [%] | IC50 [5] [nM] | also measured |
| --- | --- | --- | --- | --- |
| CCOc1nc2c(C(=O)O)cccc2n1Cc1ccc(-c2ccccc2-c2nn[nH]n2)cc1 | – | – | – | Inhibition (Rattus norvegicus [7]): 5%; IC50 (Oryctolagus cuniculus): 131 nM; Inhibition (Rattus norvegicus [8]): 22% |
| CCCCOc1nc2cccc(C(=O)OC)c2n1Cc1ccc(-c2ccccc2-c2nnn[nH]2)cc1 | – | – | > 1000 | – |
| CCCNc1nc2cccc(C(=O)O)c2n1Cc1ccc(-c2ccccc2-c2nn[nH]n2)cc1 | 66 | 46 | – | inhibition [3]: 72%; inhibition [4]: 73% |
| CCCCc1nc2cccc(C(=O)O)c2n1Cc1ccc(-c2ccccc2-c2nnn[nH]2)cc1 | – | – | 550 | – |
| CC[S+]([O-])c1nc2cccc(C(=O)OC)c2n1Cc1ccc(-c2ccccc2-c2nn[nH]n2)cc1 (centres undefined) | – | – | > 1000 | – |
| CSc1nc2cccc(C(=O)O)c2n1Cc1ccc(-c2ccccc2-c2nnn[nH]2)cc1 | – | – | 120 | – |
| CCCSc1nc2cccc(C(=O)O)c2n1Cc1ccc(-c2ccccc2-c2nnn[nH]2)cc1 | – | – | 120 | – |
| COc1nc2cccc(C(=O)O)c2n1Cc1ccc(-c2ccccc2-c2nnn[nH]2)cc1 | – | – | 32 | – |
| CCCCNc1nc2cccc(C(=O)O)c2n1Cc1ccc(-c2ccccc2-c2nnn[nH]2)cc1 | – | – | 650 | – |
| COC(=O)c1cccc2nc(OCC(F)(F)F)n(Cc3ccc(-c4ccccc4-c4nn[nH]n4)cc3)c12 | 9 | 36 | – | – |
| CC(C)c1nc2cccc(C(=O)O)c2n1Cc1ccc(-c2ccccc2-c2nnn[nH]2)cc1 | – | – | 82 | – |
| CCOCc1nc2cccc(C(=O)O)c2n1Cc1ccc(-c2ccccc2-c2nn[nH]n2)cc1 | 29 | 63 | – | – |
| CCOc1nc2cc(C(=O)O)ccc2n1Cc1ccc(-c2ccccc2-c2nn[nH]n2)cc1 | – | – | 13000 | Inhibition (Rattus norvegicus [7]): 4%; IC50 (Oryctolagus cuniculus): 191 nM; Inhibition (Rattus norvegicus [8]): 4% |
| CCCOc1nc2cccc(C(=O)OCC)c2n1Cc1ccc(-c2ccccc2-c2nn[nH]n2)cc1 | – | – | – | Inhibition (Rattus norvegicus [9]): 93%; inhibition [4]: 66% |
| COCc1nc2cccc(C(=O)O)c2n1Cc1ccc(-c2ccccc2-c2nn[nH]n2)cc1 | 33 | 47 | 250 | – |
| O=C(O)c1cccc2nc(OCC(F)(F)F)n(Cc3ccc(-c4ccccc4-c4nn[nH]n4)cc3)c12 | 7 | 28 | 580 | – |
| CCNc1nc2cccc(C(=O)O)c2n1Cc1ccc(-c2ccccc2-c2nnn[nH]2)cc1 | – | – | 62 | – |
| CCSCc1nc2cccc(C(=O)O)c2n1Cc1ccc(-c2ccccc2-c2nn[nH]n2)cc1 | 57 | 68 | – | – |
| CCN(C)c1nc2cccc(C(=O)O)c2n1Cc1ccc(-c2ccccc2-c2nnn[nH]2)cc1 | – | – | > 1000 | – |
| CC(C)Cc1nc2cccc(C(=O)O)c2n1Cc1ccc(-c2ccccc2-c2nnn[nH]2)cc1 | – | – | 3200 | – |

| SMILES | inhibition [1] [%] | inhibition [2] [%] | IC50 [5] [nM] | also measured |
| --- | --- | --- | --- | --- |
| COCCc1nc2cccc(C(=O)O)c2n1Cc1ccc(-c2ccccc2-c2nn[nH]n2)cc1 | 3 | 13 | 580 | – |
| CSc1nc2cccc(C(=O)O)c2n1Cc1ccc(-c2ccccc2-c2nn[nH]n2)cc1 | 81 | 100 | – | inhibition [3]: 95%; inhibition [4]: 100% |
| Cc1nc2cccc(C(=O)O)c2n1Cc1ccc(-c2ccccc2-c2nn[nH]n2)cc1 | – | – | – | Inhibition (Rattus norvegicus [6]): 51%; inhibition [4]: 50% |
| O=C(O)c1cccc2nc(N3CCOCC3)n(Cc3ccc(-c4ccccc4-c4nnn[nH]4)cc3)c12 | – | – | > 1000 | – |
| CCSc1nc2cccc(C(=O)O)c2n1Cc1ccc(-c2ccccc2-c2nnn[nH]2)cc1 | – | – | 170 | – |
| O=C(O)c1cccc2nc(N3CCCCC3)n(Cc3ccc(-c4ccccc4-c4nnn[nH]4)cc3)c12 | – | – | > 1000 | – |
| CCCCc1nc(Cl)c(CO)n1Cc1ccc(-c2ccccc2-c2nnn[nH]2)cc1 | 34 | 21 | – | inhibition [3]: 74%; inhibition [4]: 62% |
| COc1nc2cccc(C(=O)O)c2n1Cc1ccc(-c2ccccc2-c2nn[nH]n2)cc1 | 80 | 97 | – | – |
| COC(=O)c1cccc2nc(OC)n(Cc3ccc(-c4ccccc4-c4nnn[nH]4)cc3)c12 | – | – | 490 | – |
| CCOc1nc2cccc(C(=O)O)c2n1Cc1ccc(-c2ccccc2C(=O)O)cc1 | 44 | 26 | 190 | inhibition [3]: 49%; inhibition [4]: 37% |
| CC(C)Cc1nc2cccc(C(=O)O)c2n1Cc1ccc(-c2ccccc2-c2nn[nH]n2)cc1 | 13 | -9 | – | inhibition [3]: 29%; inhibition [4]: 29% |
| CCc1nc2cccc(C(=O)O)c2n1Cc1ccc(-c2ccccc2-c2nnn[nH]2)cc1 | – | – | 46 | – |
| CCOc1nc2ccc(C(=O)O)cc2n1Cc1ccc(-c2ccccc2-c2nn[nH]n2)cc1 | – | – | 930 | Inhibition (Rattus norvegicus [7]): 34%; IC50 (Oryctolagus cuniculus): 1.9 nM; Inhibition (Rattus norvegicus [8]): 50% |
| CCSCc1nc2cccc(C(=O)O)c2n1Cc1ccc(-c2ccccc2-c2nnn[nH]2)cc1 | – | – | 300 | – |
| CCOCc1nc2cccc(C(=O)O)c2n1Cc1ccc(-c2ccccc2-c2nnn[nH]2)cc1 | – | – | 440 | – |
| CCSc1nc2cccc(C(=O)OC)c2n1Cc1ccc(-c2ccccc2-c2nn[nH]n2)cc1 | – | – | 440 | – |
| CSCCc1nc2cccc(C(=O)O)c2n1Cc1ccc(-c2ccccc2-c2nn[nH]n2)cc1 | 10 | 10 | 620 | – |
| CCOc1nc2cccc(C(=O)OC)c2n1Cc1ccc(-c2ccccc2-c2nnn[nH]2)cc1 | – | – | 66 | – |
| CSCc1nc2cccc(C(=O)O)c2n1Cc1ccc(-c2ccccc2-c2nn[nH]n2)cc1 | 44 | 85 | 150 | – |
| CCCOc1nc2cccc(C(=O)O)c2n1Cc1ccc(-c2ccccc2-c2nnn[nH]2)cc1 | – | – | 190 | – |

Reference: ChEMBL document CHEMBL1126750, “Nonpeptide angiotensin II receptor antagonists. Synthesis and biological activity of benzimidazolecarboxylic acids” (J Med Chem, 1993)
